Results from ChEMBL document CHEMBL1765010, “Reversible competitive α-ketoheterocycle inhibitors of fatty acid amide hydrolase containing additional conformational constraints in the acyl side chain: orally active, long-acting analgesics” (J Med Chem, 2011).
Active and inactive are the calls of the source.

Columns and labels:
Mus musculus [1] = test: Inhibition of FAAH in C57Bl/6J mouse liver assessed as increase of anandamide level at 30 mg/kg, ip after 1 hr relative to control; format: functional; conditions: route intraperitoneal
Mus musculus [2] = test: Inhibition of FAAH in C57Bl/6J mouse brain assessed as increase of N-palmitoyl ethanolamine level at 30 mg/kg, ip after 1 hr relative to control; format: functional; conditions: route intraperitoneal
Procedure, shortened: (§1)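 Male C57Bl/6J mice (<6 months, 20–28 g) dosed i.p. at 30 mg/kg in 18:1:1 saline:ethanol:emulphor emulsion; brains taken 1 h later. One mouse in the initial screen, 3 per group in the follow-up. Brain homogenized in CHCl3:MeOH:Tris pH 8.0 with deuterated lipid standards; organic extract quantified by reverse-phase C18 LC-ESI-MS/MS against vehicle controls.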

[3] = Half life in rat liver microsomes; format: ADME, Microsome
Mus musculus [4] = test: Inhibition of FAAH in C57Bl/6J mouse liver assessed as increase of 2-arachidonoylglycerol level at 30 mg/kg, ip after 1 hr relative to control; format: functional; conditions: route intraperitoneal
Mus musculus [5] = test: Inhibition of FAAH in C57Bl/6J mouse brain assessed as increase of anandamide level at 50 mg/kg, po after 1 hr relative to control; format: functional
Procedure, shortened: (§2)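 Male C57Bl/6J mice (<6 months, 20–28 g) given compound orally as a PEG300 solution at 10, 25 or 50 mg/kg, with 3 mice per group in the 50 mg/kg p.o. comparison; brains collected 1 h post-dose. Lipids extracted in CHCl3:MeOH:Tris pH 8.0 with deuterated internal standards, then measured by C18 LC-ESI-MS/MS relative to vehicle-treated mice.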

Mus musculus [6] = test: Inhibition of FAAH in C57Bl/6J mouse liver assessed as increase of N-palmitoyl ethanolamine level at 30 mg/kg, ip after 1 hr relative to control; format: functional; conditions: route intraperitoneal
Mus musculus [7] = test: Inhibition of FAAH in C57Bl/6J mouse brain assessed as increase of anandamide level at 30 mg/kg, ip after 1 hr relative to control; format: functional; conditions: route intraperitoneal; procedure, shortened: as §1
Mus musculus [8] = test: Inhibition of FAAH in C57Bl/6J mouse brain assessed as increase of 2-arachidonoylglycerol level at 30 mg/kg, ip after 1 hr relative to control; format: functional; conditions: route intraperitoneal; procedure, shortened: as §1
Mus musculus [9] = test: Inhibition of FAAH in C57Bl/6J mouse brain assessed as increase of arachidonic acid level at 30 mg/kg, ip after 1 hr relative to control; format: functional; conditions: route intraperitoneal; procedure, shortened: as §1
Mus musculus [10] = test: Antinociceptive activity in CD1 mouse assessed as thermal-stimulus induced tail flick latency at 1 to 3.2 mg/kg, iv after 150 mins; format: functional, organism-based
Procedure, shortened: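 Mice given compound i.v.; tail-flick latency to 52 °C water measured at several times after dosing. Animals not responding within 5 s at baseline were excluded, and a 10 s cut-off was scored as 100%. % antinociception = 100 × (test − control latency)/(10 − control latency).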

[11] = Half life in human liver microsomes; format: ADME, Microsome
[12] = target: T1, Fatty-acid amide hydrolase 1 (Rattus norvegicus, UniProt P97612); test: Inhibition of rat recombinant FAAH expressed in Escherichia coli assessed as [14C]-labeled oleamide to oleic acid conversion
T1 sequence (P97612 whole entry): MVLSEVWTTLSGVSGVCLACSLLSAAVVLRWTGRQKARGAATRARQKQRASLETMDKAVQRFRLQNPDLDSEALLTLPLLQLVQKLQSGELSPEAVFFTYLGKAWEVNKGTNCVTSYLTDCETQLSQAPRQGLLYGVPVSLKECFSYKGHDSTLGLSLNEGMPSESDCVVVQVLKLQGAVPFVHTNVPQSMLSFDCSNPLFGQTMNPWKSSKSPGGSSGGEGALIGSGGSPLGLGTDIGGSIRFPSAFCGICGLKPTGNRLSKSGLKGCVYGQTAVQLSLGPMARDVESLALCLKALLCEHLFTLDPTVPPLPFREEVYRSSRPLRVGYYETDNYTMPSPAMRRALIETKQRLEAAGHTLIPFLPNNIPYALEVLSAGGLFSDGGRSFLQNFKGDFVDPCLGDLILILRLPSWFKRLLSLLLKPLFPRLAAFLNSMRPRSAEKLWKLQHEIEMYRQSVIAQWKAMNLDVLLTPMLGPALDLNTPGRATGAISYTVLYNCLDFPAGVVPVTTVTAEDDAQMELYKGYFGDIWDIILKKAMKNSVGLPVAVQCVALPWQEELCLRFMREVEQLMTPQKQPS

Mus musculus [13] = test: Antinociceptive activity in CD1 mouse assessed as thermal-stimulus induced tail flick latency at 1.8 to 5.6 mg/kg, iv after 30 to 60 mins; format: functional, organism-based
Procedure, shortened: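 Tail flick at 52 °C in mice, dosed i.v. Baseline responders within 5 s were kept and retested at several times after dosing. Cut-off 10 s, scored 100%. % antinociception = 100 × (test latency − control latency)/(10 − control latency).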

Mus musculus [14] = test: Inhibition of FAAH in C57Bl/6J mouse brain assessed as increase of 2-arachidonoylglycerol level at 50 mg/kg, po after 1 hr relative to control; format: functional; procedure, shortened: as §2
Mus musculus [15] = test: Inhibition of FAAH in C57Bl/6J mouse brain assessed as increase of N-palmitoyl ethanolamine level at 50 mg/kg, po after 1 hr relative to control; format: functional; procedure, shortened: as §2
[16] = target: T2, Fatty-acid amide hydrolase 1 (Homo sapiens) (UniProt O00519); test: Competitive inhibition of full-length human FAAH expressed in COS-7 cells by Lineweaver-Burk analysis; format: cell-based
T2 sequence (whole entry): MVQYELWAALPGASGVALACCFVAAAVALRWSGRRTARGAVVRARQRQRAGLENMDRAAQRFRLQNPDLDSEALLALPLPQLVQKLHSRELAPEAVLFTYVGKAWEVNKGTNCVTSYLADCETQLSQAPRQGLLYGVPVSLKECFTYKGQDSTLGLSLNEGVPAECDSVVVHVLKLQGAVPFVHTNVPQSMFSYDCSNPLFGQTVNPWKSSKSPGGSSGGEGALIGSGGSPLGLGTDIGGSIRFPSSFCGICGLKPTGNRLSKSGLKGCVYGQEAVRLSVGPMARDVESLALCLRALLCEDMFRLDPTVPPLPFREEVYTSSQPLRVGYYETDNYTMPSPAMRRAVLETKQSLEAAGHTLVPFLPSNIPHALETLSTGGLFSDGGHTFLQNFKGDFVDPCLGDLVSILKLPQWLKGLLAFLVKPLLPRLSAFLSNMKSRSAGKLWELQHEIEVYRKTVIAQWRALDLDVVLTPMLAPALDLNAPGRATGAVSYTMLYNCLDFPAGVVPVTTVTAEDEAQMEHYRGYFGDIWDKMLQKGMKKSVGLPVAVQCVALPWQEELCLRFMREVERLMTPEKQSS
Procedure, shortened: (§3)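 Solubilized membrane lysate of COS-7 cells transiently transfected with full-length human FAAH cDNA. Aliquots quenched in 0.1 N HCl at three times; oleamide/oleic acid extracted into EtOAc and separated by TLC. Initial rates (≤10–20% conversion) analysed by Lineweaver–Burk plot.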

[17] = target: T2, Fatty-acid amide hydrolase 1 (Homo sapiens); test: Reversible inhibition of full-length human FAAH expressed in COS-7 cells by Lineweaver-Burk analysis; format: cell-based; procedure, shortened: as §3

| SMILES | fold change (FC) (Mus musculus [1]) | fold change (FC) (Mus musculus [2]) | fold change (FC) (Mus musculus [4]) | fold change (FC) (Mus musculus [5]) | fold change (FC) (Mus musculus [6]) | fold change (FC) (Mus musculus [7]) | fold change (FC) (Mus musculus [8]) | fold change (FC) (Mus musculus [9]) | also measured |
| --- | --- | --- | --- | --- | --- | --- | --- | --- | --- |
| O=C(CCCCCCc1ccccc1)c1ncc(-c2ccccn2)o1 | 7 | 4.6 | 0.9 | 11 | 1.6 | 3.3 |  |  | half-life [3]: 2 min |
| O=C(c1ncc(-c2ccccn2)o1)C1Cc2ccc(Oc3ccccc3)cc2C1 (stereo unspecified) |  | 7.4 |  |  |  | 3 | 0.8 | 0.9 |  |
| CN1CC[C@]23c4c5ccc(O)c4O[C@H]2[C@@H](O)C=C[C@H]3[C@H]1C5 |  |  |  |  |  |  |  |  | Activity (Mus musculus [10]): Active |
| O=C(c1ncc(-c2ccccn2)o1)C1CCc2cc(OCc3ccccc3)ccc2C1 (stereo unspecified) |  |  |  |  |  |  |  |  | half-life [11]: 12 min |
| O=C(O)c1cccc(-c2cnc(C(=O)C3Cc4ccc(Oc5ccccc5)cc4C3)o2)n1 (stereo unspecified) |  | 1.2 |  |  |  | 1 | 0.9 | 0.8 |  |
| O=C(O)c1cccc(-c2cnc(C(=O)[C@H]3CCc4cc(Oc5ccccc5)ccc4C3)o2)n1 | 5 | 2 | 1.1 | 3.5 | 2.1 | 1.5 | 1 | 0.7 | Ki [12]: 25 nM; Activity (Mus musculus [13]): Active; fold change (FC) (Mus musculus [14]): 1.4; fold change (FC) (Mus musculus [15]): 3.7; inhibition [16]: Active; inhibition [17]: Active |
